Data taken from ChEMBL document CHEMBL4350958, “Rational Design of Short Peptide Variants by Using Kunitzin-RE, an Amphibian-Derived Bioactivity Peptide, for Acquired Potent Broad-Spectrum Antimicrobial and Improved Therapeutic Potential of Commensalism Coinfection of Pathogens” (J Med Chem, 2019).

What was measured:
[1] = test system: Staphylococcus aureus; experiment: Antibacterial activity against methicillin-resistant Staphylococcus aureus ATCC 43300 measured after 24 hrs; format: functional; settings: ATCC 43300, 24 h
Summary of the method: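 Broth microdilution modified from NCCLS. Mid-log bacteria at (0.5–1) × 10^5 CFU mL−1 in MHB, mixed with peptides serially diluted in 0.2% BSA. Incubated 24 h at 37 °C, read at A492. MIC taken as lowest concentration giving 95% growth inhibition. At least three independent experiments, each with three technical replicates.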

[2] = Antibacterial activity against Salmonella pullorum ATCC 7913 measured after 24 hrs; format: functional, Salmonella enterica subsp. enterica serovar Pullorum; settings: Salmonella enterica, ATCC 7913, 24 h
Summary of the method: (§1)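 Broth microdilution adapted from NCCLS. Mid-log bacteria were diluted in MHB to a final (0.5–1) × 10^5 CFU mL−1. Peptides were serially diluted in 0.2% BSA and mixed with an equal volume of cells. After 24 h at 37 °C, MIC was read at A492 as the lowest concentration inhibiting 95% of growth. At least three independent experiments, each with three technical replicates.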

[3] = test system: Escherichia coli; experiment: Antibacterial activity against Escherichia coli 078 measured after 24 hrs; format: functional; settings: Escherichia coli, 078, 24 h; summary of the method: as §1
[4] = test system: Candida parapsilosis; experiment: Antifungal activity against Candida parapsilosis cgmcc2.3989 measured after 48 hrs by broth microdilution method; format: functional; settings: Lodderomyces parapsilosis, cgmcc2.3989, 48 h
Summary of the method: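 Modified CLSI M27-A2 microdilution. Yeast colonies were diluted in MOPS-buffered RPMI 1640 to a final (0.5–1) × 10^3 CFU mL−1 and mixed with an equal volume of peptide serially diluted in 0.2% BSA. After 48 h at 28 °C, MIC was read at A492 as the lowest concentration inhibiting 95% of growth. At least three independent experiments, each with three technical replicates.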

[5] = test system: Escherichia coli; experiment: Bactericidal activity against Escherichia coli ATCC 25922 incubated for 24 hrs followed by replating on agar plate and measured after overnight incubation; format: functional; settings: ATCC 25922, 24 h, read-out: MBC>99.9
Summary of the method: (§2)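 After the 24 h, 37 °C MHB microdilution (0.5–1 × 10^5 CFU mL−1 inoculum, peptides diluted in 0.2% BSA), 50 μL from each well was plated on agar and incubated overnight. MBC was taken as the lowest concentration killing >99.9% of cells. Three or more independent experiments, each with triplicate technical replicates.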

[6] = test system: Salmonella typhimurium; experiment: Bactericidal activity against Salmonella typhimurium ATCC 14028 incubated for 24 hrs followed by replating on agar plate and measured after overnight incubation; format: functional, Salmonella enterica subsp. enterica serovar Typhimurium; settings: Salmonella enterica, ATCC 14028, 24 h; read-out: MBC>99.9
Summary of the method: (§3)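 Mid-log bacteria diluted in MHB to (0.5–1) × 10^5 CFU/mL and mixed 1:1 with peptide serially diluted in 0.2% BSA. After 24 h at 37 °C, 50 μL of each mixture was plated on agar and incubated overnight. MBC taken as the lowest concentration killing >99.9% of cells. At least three independent experiments, each with three technical replicates.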

[7] = test system: Escherichia coli; experiment: Bactericidal activity against Escherichia coli K99 incubated for 24 hrs followed by replating on agar plate and measured after overnight incubation; format: functional; settings: K99, 24 h, read-out: MBC>99.9; summary of the method: as §3
[8] = test system: Escherichia coli; experiment: Bactericidal activity against Escherichia coli 078 incubated for 24 hrs followed by replating on agar plate and measured after overnight incubation; format: functional; settings: Escherichia coli, 078, 24 h; read-out: MBC>99.9; summary of the method: as §2
[9] = test system: Salmonella typhimurium; experiment: Bactericidal activity against Salmonella typhimurium C7731 incubated for 24 hrs followed by replating on agar plate and measured after overnight incubation; format: functional, Salmonella enterica subsp. enterica serovar Typhimurium; settings: Salmonella enterica, C7731, 24 h; read-out: MBC>99.9; summary of the method: as §3
[10] = test system: Candida tropicalis; experiment: Fungicidal activity against Candida tropicalis cgmcc2.1975 incubated for 48 hrs followed by replating on YM agar plate and measured after 48 hrs; format: functional
Summary of the method: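 Yeast diluted in MOPS-buffered RPMI 1640 to (0.5–1) × 10^3 CFU/mL (CLSI M27-A2, modified) and mixed 1:1 with peptide serially diluted in 0.2% BSA. After 48 h at 28 °C, 50 μL per well was plated on YM agar and incubated 48 h at 28 °C. MFC taken as the lowest concentration killing ≥99.9% of cells. Three or more independent experiments, triplicate wells.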

[11] = test system: Erythrocyte; experiment: Hemolytic activity in human RBC measured after 1 hr; format: ADME, cell-based
Summary of the method: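 Fresh healthy-donor human erythrocytes at ~1% (v/v) in PBS pH 7.4, mixed 1:1 with peptide (1–128 µM), 1 h at 37 °C. After centrifugation at 1000×g, supernatant hemoglobin read at 576 nm. Untreated cells set 0% and 0.1% Triton X-100 set 100%. MHC defined as the concentration giving >10% hemolysis. Three or more independent experiments, triplicates.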

[12] = test system: Escherichia coli; experiment: Antibacterial activity against Escherichia coli ATCC 25922 measured after 18 to 24 hrs in presence of KCl; format: functional
[13] = test system: Escherichia coli; experiment: Antibacterial activity against Escherichia coli ATCC 25922 measured after 18 to 24 hrs in presence of CaCl2; format: functional
[14] = test system: Escherichia coli; experiment: Antibacterial activity against Escherichia coli ATCC 25922 measured after 18 to 24 hrs in presence of FeCl3; format: functional
[15] = test system: Staphylococcus aureus; experiment: Antibacterial activity against Staphylococcus aureus ATCC 29213 measured after 18 to 24 hrs in presence of NaCl; format: functional
[16] = test system: Staphylococcus aureus; experiment: Antibacterial activity against Staphylococcus aureus ATCC 29213 measured after 18 to 24 hrs in presence of KCl; format: functional
[17] = test system: Staphylococcus aureus; experiment: Antibacterial activity against Staphylococcus aureus ATCC 29213 measured after 18 to 24 hrs in presence of FeCl3; format: functional
[18] = test system: Staphylococcus aureus; experiment: Antibacterial activity against Staphylococcus aureus ATCC 29213 measured after 18 to 24 hrs in presence of NH4Cl; format: functional
Summary of the method: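 MIC broth microdilution (MHB, 0.2% BSA peptide diluent, A492, 95% inhibition) run in the presence of physiological salts at final concentrations of 6 μM NH4Cl or 8 μM ZnCl2. Three independent assays, each with three technical replicates.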

[19] = test system: Candida albicans; experiment: Antifungal activity against Candida albicans cgmcc2.2086 measured after 48 hrs in presence of NaCl by broth microdilution method; format: functional; settings: cgmcc2.2086, 48 h
[20] = test system: Candida albicans; experiment: Antifungal activity against Candida albicans cgmcc2.2086 measured after 48 hrs in presence of CaCl by broth microdilution method; format: functional; settings: cgmcc2.2086, 48 h
[21] = Therapeutic index, ratio of MHC10 for hemolytic activity in human RBC to MIC95 against Candida tropicalis cgmcc2.1975; format: toxicity; settings: human red blood cells (erythrocytes), read-out: TI
Summary of the method: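 Therapeutic index = MHC divided by MIC. MHC is the lowest concentration giving >10% lysis of human RBC (1 h, 37 °C, 1-128 µM, A576). MIC is 95% growth inhibition by broth microdilution: bacteria in MHB 24 h at 37 °C; Candida in MOPS-buffered RPMI 1640 at (0.5–1) × 10^3 CFU mL−1, 48 h at 28 °C.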

[22] = Conformational stability in 50% trifluoro-ethyl alcohol assessed as alpha-helical structural propensity by measuring absorption spectra at minimum dichroic band at 35 uM by CD spectra analysis; format: physicochemical
Summary of the method: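 CD spectra from 190 to 250 nm of peptide at 35 μM in 10 mM PBS, 30 mM SDS micelles or 50% TFE, recorded in a 1.0-mm quartz cell. Ellipticity was converted to mean residue ellipticity. Three independent scans, each averaged over more than 3 runs.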

Substance | MIC95 [1] [µM] | MIC95 [2] [µM] | MIC95 [3] [µM] | MIC95 [4] [µM] | MBC [5] [µM] | MBC [6] [µM] | MBC [7] [µM] | MBC [8] [µM] | MBC [9] [µM] | MFC<=99.9 [10] [µM] | MHC10 [11] [µM] | MIC95 [12] [µM] | MIC95 [13] [µM] | MIC95 [14] [µM] | MIC95 [15] [µM] | MIC95 [16] [µM] | MIC95 [17] [µM] | MIC95 [18] [µM] | MIC95 [19] [µM] | MIC95 [20] [µM] | also measured
H-AARRILRWIFR-NH2 | 8 | 4 | 4 | 8 | 4 | 8 | 8 | 4 | 8 | 4 | > 128 | 8 | 16 | 8 | 64 | 4 | 4 | 8 | 32 | 128 | selectivity ratio [21]: 40.3; Activity [22]: 208 to 222 nm
H-AARIILRWRFR-NH2 | 1 | 2 | 2 | 4 | 4 | 4 | 4 | 2 | 4 | 4 | > 128 | 2 | 4 | 4 | 4 | 1 | 1 | 2 | 16 | 32 | selectivity ratio [21]: 50.8; Activity [22]: 208 to 222 nm
H-AARIILRGRFR-NH2 | 8 | 4 | 4 | 64 | 8 | 8 | 8 | 8 | 16 | 32 | > 128 | 8 | 64 | 4 | > 128 | 8 | 8 | 16 | > 128 | > 128 | selectivity ratio [21]: 5.04; Activity [22]: 208 to 222 nm
